From ChEMBL document CHEMBL1124728, “Small peptide inhibitors of smooth muscle myosin light chain kinase” (J Med Chem, 1990)
Non-standard residues stand in square brackets, D forms with d. Residues, ends and D or L forms follow the SMILES beside them. ξ: configuration not given here. *: point of attachment. Tyr(3,5-I2) = N[C@@H](Cc1cc(I)c(O)c(I)c1)C(=O)O; Bip = N[C@@H](Cc1ccc(-c2ccccc2)cc1)C(=O)O; Tyr(3-I) = N[C@@H](Cc1ccc(O)c(I)c1)C(=O)O; Dip = N[C@H](C(=O)O)C(c1ccccc1)c1ccccc1; 1Nal = N[C@@H](Cc1cccc2ccccc12)C(=O)O; 2Nal = N[C@@H](Cc1ccc2ccccc2c1)C(=O)O; Cha = N[C@@H](CC1CCCCC1)C(=O)O; OCH2CH2Ph = c1ccc(CCO*)cc1; ξαMeS = CC(N)(CO)C(=O)O; X3 = c1ccc(CCCCO*)cc1; NHBn = c1ccc(CN*)cc1; OBn = c1ccc(CO*)cc1; X2 = CCCCO*

The molecules below were run against T1, Myosin light chain kinase, smooth muscle (Gallus gallus, UniProt P11799) (assay: Inhibition of calmodulin-independent form of myosin light chain kinase isolated from chicken gizzard.).
T1 sequence (P11799 whole entry): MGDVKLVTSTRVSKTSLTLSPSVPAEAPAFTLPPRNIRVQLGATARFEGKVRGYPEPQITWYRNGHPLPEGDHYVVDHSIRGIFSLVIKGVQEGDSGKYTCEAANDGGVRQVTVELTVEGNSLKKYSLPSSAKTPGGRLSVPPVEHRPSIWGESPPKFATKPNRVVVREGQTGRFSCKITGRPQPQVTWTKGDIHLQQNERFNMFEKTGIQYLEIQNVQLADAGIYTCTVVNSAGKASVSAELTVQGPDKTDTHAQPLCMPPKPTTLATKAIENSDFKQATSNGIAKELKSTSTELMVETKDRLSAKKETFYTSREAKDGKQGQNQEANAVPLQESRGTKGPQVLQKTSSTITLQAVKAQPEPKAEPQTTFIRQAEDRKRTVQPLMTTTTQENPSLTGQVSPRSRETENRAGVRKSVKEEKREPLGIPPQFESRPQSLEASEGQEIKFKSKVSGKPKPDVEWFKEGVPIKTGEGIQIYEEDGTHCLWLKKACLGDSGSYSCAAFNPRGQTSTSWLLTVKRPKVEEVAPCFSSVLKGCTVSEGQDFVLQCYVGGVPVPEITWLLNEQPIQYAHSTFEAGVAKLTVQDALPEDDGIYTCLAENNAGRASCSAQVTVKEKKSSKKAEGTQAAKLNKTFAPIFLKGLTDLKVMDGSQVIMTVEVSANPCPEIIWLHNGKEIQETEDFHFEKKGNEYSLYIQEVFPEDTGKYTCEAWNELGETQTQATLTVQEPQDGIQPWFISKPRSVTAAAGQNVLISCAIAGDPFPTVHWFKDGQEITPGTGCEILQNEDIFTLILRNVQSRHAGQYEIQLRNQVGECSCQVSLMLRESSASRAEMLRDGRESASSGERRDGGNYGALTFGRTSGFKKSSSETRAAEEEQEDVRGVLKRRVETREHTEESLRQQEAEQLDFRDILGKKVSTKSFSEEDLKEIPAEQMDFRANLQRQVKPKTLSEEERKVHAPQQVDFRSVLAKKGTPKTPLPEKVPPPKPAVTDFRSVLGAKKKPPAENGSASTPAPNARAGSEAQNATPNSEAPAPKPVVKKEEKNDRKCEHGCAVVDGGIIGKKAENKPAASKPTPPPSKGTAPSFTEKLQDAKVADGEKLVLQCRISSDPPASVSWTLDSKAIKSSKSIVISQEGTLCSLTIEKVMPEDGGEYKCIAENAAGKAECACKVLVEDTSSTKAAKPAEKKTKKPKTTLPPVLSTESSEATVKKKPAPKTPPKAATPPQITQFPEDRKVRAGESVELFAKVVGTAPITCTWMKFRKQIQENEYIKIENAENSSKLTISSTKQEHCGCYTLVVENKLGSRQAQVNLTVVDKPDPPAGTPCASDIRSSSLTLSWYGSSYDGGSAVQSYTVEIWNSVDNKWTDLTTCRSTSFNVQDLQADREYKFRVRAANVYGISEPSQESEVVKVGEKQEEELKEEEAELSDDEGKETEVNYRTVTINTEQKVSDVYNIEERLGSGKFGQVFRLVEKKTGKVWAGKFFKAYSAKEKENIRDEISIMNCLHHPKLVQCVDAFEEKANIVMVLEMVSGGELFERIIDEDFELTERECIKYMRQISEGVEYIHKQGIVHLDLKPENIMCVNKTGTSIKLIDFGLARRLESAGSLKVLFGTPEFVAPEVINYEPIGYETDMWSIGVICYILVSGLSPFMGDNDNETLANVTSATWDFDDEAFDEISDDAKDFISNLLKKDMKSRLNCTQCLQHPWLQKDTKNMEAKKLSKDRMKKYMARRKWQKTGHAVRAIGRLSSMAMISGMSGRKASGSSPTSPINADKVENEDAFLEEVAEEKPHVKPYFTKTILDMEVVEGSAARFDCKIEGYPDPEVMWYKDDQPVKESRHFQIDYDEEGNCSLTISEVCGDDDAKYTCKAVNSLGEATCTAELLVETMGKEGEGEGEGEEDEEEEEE
Outline: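 Chicken gizzard MLCK made calmodulin-independent by limited trypsin digestion. It was started with ATP and stopped with HCl. Phosphate in substrate was counted on phosphocellulose filters. IC50 was read graphically from duplicates at four concentrations and reported as the mean, or as % inhibition at one concentration.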

| IC50 | Compound |
| --- | --- |
| 64 µM | CC(C)[C@H](NC(=O)[C@H](CC(N)=O)NC(=O)[C@@H](N)CO)C(=O)N[C@@H](Cc1ccccc1)C(=O)N[C@H](C)C(=O)OCc1ccccc1 |
| 75 µM | CC(C)[C@H](NC(=O)[C@H](CC(N)=O)NC(=O)[C@@H](N)CO)C(=O)N[C@H](Cc1ccccc1)C(=O)N[C@@H](C)C(=O)OCc1ccccc1 |
| 3.9 µM | CC(C)[C@H](NC(=O)[C@H](CC(N)=O)NC(=O)[C@@H](N)CO)C(=O)N[C@H](/C=C/C=C/c1ccccc1)Cc1ccccc1 |
| 17 µM | CC(C)[C@H](NC(=O)[C@H](CC(N)=O)NC(=O)[C@@H](N)CO)C(=O)N[C@H](/C=C\[C@@H](C)COCc1ccccc1)Cc1ccccc1 |
| 12 µM | CC(C)[C@H](NC(=O)[C@H](CC(N)=O)NC(=O)[C@H](N)CO)C(=O)N[C@@H](Cc1ccccc1)C(=O)N[C@@H](C)C(=O)OCc1ccccc1 |
| 262 µM | CC(C)[C@@H](CN[C@@H](Cc1ccccc1)C(=O)N[C@@H](C)C(=O)OCc1ccccc1)NC(=O)[C@H](CC(N)=O)NC(=O)[C@@H](N)CO |
| 12 µM | CC(C)[C@H](NC(=O)[C@H](CC(N)=O)NC(=O)[C@@H](N)CO)C(=O)N[C@H](CCCCc1ccccc1)Cc1ccccc1 |
| 36 µM | CC(C)[C@@H](/C=C/[C@@H](Cc1ccccc1)C(=O)N[C@@H](C)C(=O)OCc1ccccc1)NC(=O)[C@H](CC(N)=O)NC(=O)[C@@H](N)CO |
| 278 µM | CC(C)[C@H](/C=C/[C@H](CC(N)=O)NC(=O)[C@@H](N)CO)C(=O)N[C@@H](Cc1ccccc1)C(=O)N[C@@H](C)C(=O)NCc1ccccc1 |
| 186 µM | CC(C)[C@@H](NC(=O)[C@@H](CC(N)=O)NC(=O)[C@@H](N)CO)C(=O)N[C@@H](Cc1ccccc1)C(=O)N[C@@H](C)C(=O)OCc1ccccc1 |
| 23 µM | CC(C)[C@H](NC(=O)[C@H](CC(N)=O)NC(=O)[C@@H](N)CO)C(=O)N[C@H](/C=C/[C@@H](C)COCc1ccccc1)Cc1ccccc1 |
| 0.6 µM | CC(C)[C@H](NC(=O)[C@H](CC(N)=O)NC(=O)[C@@H](N)CO)C(=O)N[C@H](/C=C/C(CCCc1ccccc1)CCCc1ccccc1)Cc1ccccc1 |
| 18 µM | CC(C)[C@H](NC(=O)[C@H](C)NC(=O)[C@@H](N)CO)C(=O)N[C@@H](Cc1ccccc1)C(=O)N[C@@H](C)C(=O)OCc1ccccc1 (H-SAVFA-OBn) |
| 190 µM | C[C@H](NC(=O)[C@H](Cc1ccccc1)NC(=O)[C@@H](NC(=O)[C@H](CC(N)=O)NC(=O)[C@@H](N)CO)[C@@H](C)O)C(=O)OCc1ccccc1 (H-SNTFA-OBn) |
| 16 µM | CC(C)[C@H](NC(=O)[C@H](CC(N)=O)NC(=O)[C@@H](N)CO)C(=O)N[C@@H](Cc1ccccc1)C(=O)N[C@@H](C)C(=O)NCc1ccccc1 (H-SNVFA-NHBn) |
| 50 µM | CC(C)[C@H](NC(=O)[C@H](CC(N)=O)NC(=O)[C@@H](N)CO)C(=O)N[C@@H](Cc1ccccc1)C(=O)N[C@@H](C)C(=O)OCCc1ccccc1 (H-SNVFA-OCH2CH2Ph) |
| 185 µM | CCCCOC(=O)[C@H](C)NC(=O)[C@H](Cc1ccccc1)NC(=O)[C@@H](NC(=O)[C@H](CC(N)=O)NC(=O)[C@@H](N)CO)C(C)C (H-SNVFA-X2) |
| 2 µM | CC(C)[C@H](NC(=O)[C@H](CC(N)=O)NC(=O)[C@@H](N)CO)C(=O)N[C@@H](Cc1cccc2ccccc12)C(=O)N[C@@H](C)C(=O)OCc1ccccc1 (H-SNV[1Nal]A-OBn) |
| 5 µM | CC(C)[C@H](NC(=O)[C@H](CC(N)=O)NC(=O)[C@@H](N)CO)C(=O)N[C@@H](Cc1ccc(-c2ccccc2)cc1)C(=O)N[C@@H](C)C(=O)OCc1ccccc1 (H-SNV[Bip]A-OBn) |
| 24 µM | CC(C)[C@H](NC(=O)[C@@H](NC(=O)[C@@H](N)CO)C(C)C)C(=O)N[C@@H](Cc1ccccc1)C(=O)N[C@@H](C)C(=O)OCc1ccccc1 (H-SVVFA-OBn) |

Each molecule was assayed against Myosin light chain kinase, smooth muscle (Gallus gallus) (UniProt P11799) (assay: Inhibition of native form of myosin light chain kinase at from chicken gizzard 100 uM).
Myosin light chain kinase, smooth muscle (Gallus gallus), sequence (P11799 whole entry): as above
Outline: (§1)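 Native calmodulin-dependent gizzard MLCK, over 95% homogeneous, with 200 nM calmodulin, 1 mM EGTA and about 200 μM excess free Ca2+. Started with ATP and stopped with HCl; phosphocellulose filter counting. Graphical IC50 from duplicates at four concentrations, or % inhibition at a single concentration.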

| inhibition | Compound |
| --- | --- |
| 14% | CC(C)[C@H](NC(=O)[C@@H](CC(N)=O)NC(=O)[C@H](N)CO)C(=O)N[C@@H](Cc1ccccc1)C(=O)N[C@@H](C)C(=O)OCc1ccccc1 |

What follows are molecules tested against T1, Myosin light chain kinase, smooth muscle (assay: Inhibition of native form of chicken MLCK (myosin light chain kinase)).
Outline: as §1

| IC50 | Compound |
| --- | --- |
| 5 µM | CC(C)[C@H](NC(=O)[C@H](CC(N)=O)NC(=O)[C@H](N)CO)C(=O)N[C@@H](Cc1ccccc1)C(=O)N[C@@H](C)C(=O)OCc1ccccc1 |
| 56 µM | CC(C)[C@H](NC(=O)[C@H](CC(N)=O)NC(=O)[C@@H]1C[C@H](O)CN1)C(=O)N[C@@H](Cc1ccccc1)C(=O)N[C@@H](C)C(=O)OCc1ccccc1 |
| 12 µM | CC(C)[C@@H](NC(=O)[C@@H](CC(N)=O)NC(=O)[C@H](N)CO)C(=O)N[C@H](Cc1ccccc1)C(=O)N[C@H](C)C(=O)OCc1ccccc1 |
| 31 µM | CC(C)[C@H](NC(=O)[C@H](CC(N)=O)NC(=O)[C@H](CO)NC(=O)[C@@H](NC(=O)[C@H](C)N)[C@@H](C)O)C(=O)N[C@@H](Cc1ccccc1)C(=O)N[C@@H](C)C(=O)OCc1ccccc1 (H-ATSNVFA-OBn) |
| 8 µM | CC(C)[C@H](NC(=O)[C@H](CC(N)=O)NC(=O)[C@@H](N)CS)C(=O)N[C@@H](Cc1ccccc1)C(=O)N[C@@H](C)C(=O)OCc1ccccc1 (H-CNVFA-OBn) |
| 76 µM | CSCC[C@H](N)C(=O)N[C@@H](CC(N)=O)C(=O)N[C@H](C(=O)N[C@@H](Cc1ccccc1)C(=O)N[C@@H](C)C(=O)OCc1ccccc1)C(C)C (H-MNVFA-OBn) |
| 200 µM | CC(C)[C@H](NC(=O)[C@H](CC(N)=O)NC(=O)[C@@H]1CCCN1)C(=O)N[C@@H](Cc1ccccc1)C(=O)N[C@@H](C)C(=O)OCc1ccccc1 (H-PNVFA-OBn) |
| 38 µM | CC(C)[C@H](NC(=O)[C@H](CC(N)=O)NC(=O)[C@H](CO)NC(=O)[C@@H](NC(=O)[C@H](C)NC(=O)[C@@H](N)CCCNC(=N)N)[C@@H](C)O)C(=O)N[C@@H](Cc1ccccc1)C(=O)N[C@@H](C)C(=O)OCc1ccccc1 (H-RATSNVFA-OBn) |
| 450 µM | CC(C)[C@H](NC(=O)CNC(=O)[C@@H](N)CO)C(=O)N[C@@H](Cc1ccccc1)C(=O)N[C@@H](C)C(=O)OCc1ccccc1 (H-SGVFA-OBn) |
| 50 µM | C[C@H](NC(=O)[C@H](Cc1ccccc1)NC(=O)[C@H](Cc1ccccc1)NC(=O)[C@H](CC(N)=O)NC(=O)[C@@H](N)CO)C(=O)OCc1ccccc1 (H-SNFFA-OBn) |
| 3 µM | CC(C)C[C@H](NC(=O)[C@H](CC(N)=O)NC(=O)[C@@H](N)CO)C(=O)N[C@@H](Cc1ccccc1)C(=O)N[C@@H](C)C(=O)OCc1ccccc1 (H-SNLFA-OBn) |
| 30 µM | CSCC[C@H](NC(=O)[C@H](CC(N)=O)NC(=O)[C@@H](N)CO)C(=O)N[C@@H](Cc1ccccc1)C(=O)N[C@@H](C)C(=O)OCc1ccccc1 (H-SNMFA-OBn) |
| 160 µM | CC(C)[C@H](NC(=O)[C@H](CC(N)=O)NC(=O)[C@@H](N)CO)C(=O)N[C@@H](Cc1ccccc1)C(=O)OCc1ccccc1 (H-SNVF-OBn) |
| 15 µM | CC(C)[C@H](NC(=O)[C@H](CC(N)=O)NC(=O)[C@@H](N)CO)C(=O)N[C@@H](Cc1ccccc1)C(=O)N[C@@H](C)C(=O)NCc1ccccc1 (H-SNVFA-NHBn) |
| 15 µM | CC(C)[C@H](NC(=O)[C@H](CC(N)=O)NC(=O)[C@@H](N)CO)C(=O)N[C@@H](Cc1ccccc1)C(=O)N[C@@H](C)C(=O)OCCc1ccccc1 (H-SNVFA-OCH2CH2Ph) |
| 19 µM | CC(C)[C@H](NC(=O)[C@H](CC(N)=O)NC(=O)[C@@H](N)CO)C(=O)N[C@@H](Cc1ccccc1)C(=O)N[C@@H](C)C(=O)OCCCCc1ccccc1 (H-SNVFA-X3) |
| 43 µM | CC(C)[C@H](NC(=O)[C@H](CC(N)=O)NC(=O)[C@@H](N)CO)C(=O)N[C@@H](Cc1ccccc1)C(=O)N[C@@H](CO)C(=O)OCc1ccccc1 (H-SNVFS-OBn) |
| 6 µM | CC(C)[C@H](NC(=O)[C@H](CC(N)=O)NC(=O)[C@@H](N)CO)C(=O)N[C@@H](Cc1c[nH]c2ccccc12)C(=O)N[C@@H](C)C(=O)OCc1ccccc1 (H-SNVWA-OBn) |
| 45 µM | CC(C)[C@H](NC(=O)[C@H](CC(N)=O)NC(=O)[C@@H](N)CO)C(=O)N[C@@H](Cc1ccc(O)cc1)C(=O)N[C@@H](C)C(=O)OCc1ccccc1 (H-SNVYA-OBn) |
| 2 µM | CC(C)[C@H](NC(=O)[C@H](CC(N)=O)NC(=O)[C@@H](N)CO)C(=O)N[C@@H](Cc1cccc2ccccc12)C(=O)N[C@@H](C)C(=O)OCc1ccccc1 (H-SNV[1Nal]A-OBn) |
| 12 µM | CC(C)[C@H](NC(=O)[C@H](CC(N)=O)NC(=O)[C@@H](N)CO)C(=O)N[C@@H](Cc1ccc2ccccc2c1)C(=O)N[C@@H](C)C(=O)OCc1ccccc1 (H-SNV[2Nal]A-OBn) |
| 1 µM | CC(C)[C@H](NC(=O)[C@H](CC(N)=O)NC(=O)[C@@H](N)CO)C(=O)N[C@@H](Cc1ccc(-c2ccccc2)cc1)C(=O)N[C@@H](C)C(=O)OCc1ccccc1 (H-SNV[Bip]A-OBn) |
| 12 µM | CC(C)[C@H](NC(=O)[C@H](CC(N)=O)NC(=O)[C@@H](N)CO)C(=O)N[C@@H](CC1CCCCC1)C(=O)N[C@@H](C)C(=O)OCc1ccccc1 (H-SNV[Cha]A-OBn) |
| 6 µM | CC(C)[C@H](NC(=O)[C@H](CC(N)=O)NC(=O)[C@@H](N)CO)C(=O)N[C@H](C(=O)N[C@@H](C)C(=O)OCc1ccccc1)C(c1ccccc1)c1ccccc1 (H-SNV[Dip]A-OBn) |
| 7 µM | CC(C)[C@H](NC(=O)[C@H](CC(N)=O)NC(=O)[C@@H](N)CO)C(=O)N[C@@H](Cc1cc(I)c(O)c(I)c1)C(=O)N[C@@H](C)C(=O)OCc1ccccc1 (H-SNV[Tyr(3,5-I2)]A-OBn) |
| 1 µM | CC(C)[C@H](NC(=O)[C@H](CC(N)=O)NC(=O)[C@@H](N)CO)C(=O)N[C@@H](Cc1ccc(O)c(I)c1)C(=O)N[C@@H](C)C(=O)OCc1ccccc1 (H-SNV[Tyr(3-I)]A-OBn) |
| 18 µM | CC(C)[C@H](NC(=O)[C@H](CC(N)=O)NC(=O)[C@@H](N)[C@@H](C)O)C(=O)N[C@@H](Cc1ccccc1)C(=O)N[C@@H](C)C(=O)OCc1ccccc1 (H-TNVFA-OBn) |
| 15 µM | CC(C)[C@H](NC(=O)[C@H](CC(N)=O)NC(=O)[C@H](CO)NC(=O)[C@@H](N)[C@@H](C)O)C(=O)N[C@@H](Cc1ccccc1)C(=O)N[C@@H](C)C(=O)OCc1ccccc1 (H-TSNVFA-OBn) |
| 350 µM | CC(C)[C@H](NC(=O)[C@H](CC(N)=O)NC(=O)C(C)(N)CO)C(=O)N[C@@H](Cc1ccccc1)C(=O)N[C@@H](C)C(=O)OCc1ccccc1 (stereo not given in full) (H-[ξαMeS]NVFA-OBn) |
